# Laboratory results: PubChem BioAssay AID2247 (Johns Hopkins Ion Channel Center, 2010)
# Hit rate of the full screen: of about 300,000 compounds, about 1,200 (0.4%) were called active.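 How the source made its calls: active means B-score over 3 SD under the library average, no early fluorescence shift, positive overall ratio signal; inactive means the rest.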 What follows is part of a selection rich in actives, with near analogues and random picks from the rest.
# Molecular target: Short transient receptor potential channel 4 (Mus musculus) (UniProt Q9QUQ5)
# Sequence (Q9QUQ5 whole entry, looked up): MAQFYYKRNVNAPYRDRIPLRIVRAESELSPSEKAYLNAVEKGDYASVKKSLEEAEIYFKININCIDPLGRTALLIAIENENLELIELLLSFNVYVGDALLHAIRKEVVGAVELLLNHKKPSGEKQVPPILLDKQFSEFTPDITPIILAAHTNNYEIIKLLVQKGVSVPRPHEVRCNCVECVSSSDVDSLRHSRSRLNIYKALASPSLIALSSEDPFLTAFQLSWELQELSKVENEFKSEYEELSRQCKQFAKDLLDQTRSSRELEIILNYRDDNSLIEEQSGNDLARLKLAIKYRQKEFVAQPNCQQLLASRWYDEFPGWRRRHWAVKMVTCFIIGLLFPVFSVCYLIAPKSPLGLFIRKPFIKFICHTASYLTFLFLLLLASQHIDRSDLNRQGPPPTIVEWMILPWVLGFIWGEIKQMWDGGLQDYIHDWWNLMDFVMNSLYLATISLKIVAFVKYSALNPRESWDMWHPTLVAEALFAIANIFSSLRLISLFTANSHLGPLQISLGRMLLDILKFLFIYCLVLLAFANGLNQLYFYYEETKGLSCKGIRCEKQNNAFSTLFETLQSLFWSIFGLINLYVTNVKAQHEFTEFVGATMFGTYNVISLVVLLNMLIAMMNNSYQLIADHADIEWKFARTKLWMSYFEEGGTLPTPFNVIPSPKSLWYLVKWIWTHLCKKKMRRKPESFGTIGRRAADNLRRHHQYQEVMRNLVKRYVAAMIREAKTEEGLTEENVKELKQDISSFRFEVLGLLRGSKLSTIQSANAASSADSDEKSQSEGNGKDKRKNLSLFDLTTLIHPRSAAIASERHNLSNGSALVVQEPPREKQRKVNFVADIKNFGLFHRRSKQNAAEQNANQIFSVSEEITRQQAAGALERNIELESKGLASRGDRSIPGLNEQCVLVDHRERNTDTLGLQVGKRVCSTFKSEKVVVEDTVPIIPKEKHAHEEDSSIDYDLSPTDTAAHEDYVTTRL
# Test: blockers of DAMGO-evoked TRPC4 calcium flux – Fluo4 calcium, HEK293 TRPC4beta/mu-opioid cells, primary screen (AID 2247)
# Conditions: at 10 µM; stronger effect = lower value
# Outline: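 Assay system: HEK293 cells with stable TRPC4beta plus mu-opioid receptor expression. Dosing: single dose. Measured by: Fluo4 Ca2+ flux fluorescence. Also added: DAMGO in two steps, submaximal then maximal. Read-out: B score from integrated Fluo4 fluorescence ratio.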
row,SMILES,B-score
1,COC(=O)C1=C(c2cc3ccccc3s2)C[C@@H]2CC[C@H]1N2C(=O)NC(C)C,inactive
2,CCOc1cccc(=NC2CCCCC2)c2c(C)[nH]c(C)c12,inactive
3,COc1ccc(C(=O)C2CN(C)CC2C(=O)c2ccc(OC)cc2)cc1 (stereo not given),inactive
4,CN1CCC(OC(=O)c2cccc(F)c2)CC1,inactive
5,COc1ccc(N=Cc2c(O)n(C)c(=O)[nH]c2=O)cc1,inactive
6,c1ccc(CCN2CCC3(CC2)OCCO3)cc1,inactive
7,CSc1ccc(C(=O)C2CCCN(Cc3ccn[nH]3)C2)cc1 (stereo not given),inactive
8,N#CC1=C(N)Oc2c(c(=O)oc3ccccc23)C1c1ccccc1OC(=O)c1cccs1 (stereo not given),inactive
9,COc1ccc(CN2CCN(c3ccccc3F)CC2)c(OC)c1,inactive
10,O=c1[nH]c(CN2CC=C(c3ccccc3)CC2)nc2scc(-c3cccs3)c12,inactive
11,CCOC(=O)C1(CCc2ccccc2)CCN(Cc2ccco2)CC1,-8 (active)
12,CCOC(=O)C1(Cc2ccc(Cl)cc2)CCN(C(C)CCn2cccn2)CC1 (stereo not given),-6 (active)
13,COC(=O)C1=C(c2cc3ccccc3s2)C[C@@H]2CC[C@H]1N2C(=O)NCCO,-6 (active)
14,CC(=O)N(C1=NCCCS1)c1ccccc1F,inactive
15,CCC(=NCc1ccco1)c1c(O)n(Cc2ccccc2)c(=O)[nH]c1=O,inactive
16,COC(=O)C1=C(c2cc3ccccc3s2)C[C@@H]2CC[C@H]1N2C(=O)NCc1cccc2ccccc12,inactive
17,CNCC(O)c1cc(F)c(OCc2ccccc2)c(OCc2ccccc2)c1F (stereo not given),inactive
18,CN(C)CC1CCCCC1=O (stereo not given),inactive
19,Cc1ccc(C2CN(C)CC2C(=O)c2ccc(F)cc2)cc1 (stereo not given),-6 (active)
20,OCC#CC[N+]1(CC#Cc2ccccc2)CCCC1,inactive
